Laboratory results reported in ChEMBL document CHEMBL2150980 (Eur J Med Chem, 2012).

How the values were obtained:
Format in all cases: functional, tissue-based
[1] = biological target: T1, Alpha-1D adrenergic receptor (Rattus norvegicus, UniProt P23944); test: Antagonist activity at alpha1D adrenoceptor in Sprague-Dawley rat thoracic aorta assessed as inhibition of noradrenaline-induced contractions after 30 mins; conditions: read-out: pA2 (converted)
T1 sequence (P23944 whole entry): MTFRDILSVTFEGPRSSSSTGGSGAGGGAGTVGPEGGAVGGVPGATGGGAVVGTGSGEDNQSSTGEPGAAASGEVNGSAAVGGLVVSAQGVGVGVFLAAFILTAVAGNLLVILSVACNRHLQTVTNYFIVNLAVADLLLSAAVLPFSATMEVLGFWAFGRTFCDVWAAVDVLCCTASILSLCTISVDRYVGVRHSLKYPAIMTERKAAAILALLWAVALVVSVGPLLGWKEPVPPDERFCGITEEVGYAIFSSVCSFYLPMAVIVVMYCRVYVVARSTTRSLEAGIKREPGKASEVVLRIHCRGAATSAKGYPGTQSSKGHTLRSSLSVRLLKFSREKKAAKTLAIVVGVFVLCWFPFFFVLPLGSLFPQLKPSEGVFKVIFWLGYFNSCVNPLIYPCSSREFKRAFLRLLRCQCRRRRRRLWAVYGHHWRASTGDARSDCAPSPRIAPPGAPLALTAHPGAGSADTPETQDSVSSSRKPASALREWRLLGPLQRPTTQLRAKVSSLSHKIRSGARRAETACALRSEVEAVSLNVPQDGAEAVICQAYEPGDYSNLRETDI

[2] = biological target: T2, Adrenergic receptor alpha-2 (Rattus norvegicus, UniProt P22086+P19328+P22909); test: Antagonist activity at alpha2 adrenoceptor in Sprague-Dawley rat prostatic vas deferens assessed as suppression of clonidine-mediated inhibition of twitch response after 30 mins
T2 sequence (P22086 whole entry): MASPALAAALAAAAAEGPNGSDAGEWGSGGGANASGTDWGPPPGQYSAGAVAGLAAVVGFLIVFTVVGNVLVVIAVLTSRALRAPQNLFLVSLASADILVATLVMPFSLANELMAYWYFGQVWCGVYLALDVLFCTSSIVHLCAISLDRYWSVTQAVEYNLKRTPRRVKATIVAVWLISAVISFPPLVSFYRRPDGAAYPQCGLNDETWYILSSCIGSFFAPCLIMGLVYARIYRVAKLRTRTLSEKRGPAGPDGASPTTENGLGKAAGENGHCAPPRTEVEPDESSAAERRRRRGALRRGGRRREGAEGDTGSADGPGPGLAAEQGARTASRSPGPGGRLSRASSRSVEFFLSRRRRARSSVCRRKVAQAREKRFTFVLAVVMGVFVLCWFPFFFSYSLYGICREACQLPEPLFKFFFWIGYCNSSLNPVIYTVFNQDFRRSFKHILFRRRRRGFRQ
T2 sequence (P19328 whole entry): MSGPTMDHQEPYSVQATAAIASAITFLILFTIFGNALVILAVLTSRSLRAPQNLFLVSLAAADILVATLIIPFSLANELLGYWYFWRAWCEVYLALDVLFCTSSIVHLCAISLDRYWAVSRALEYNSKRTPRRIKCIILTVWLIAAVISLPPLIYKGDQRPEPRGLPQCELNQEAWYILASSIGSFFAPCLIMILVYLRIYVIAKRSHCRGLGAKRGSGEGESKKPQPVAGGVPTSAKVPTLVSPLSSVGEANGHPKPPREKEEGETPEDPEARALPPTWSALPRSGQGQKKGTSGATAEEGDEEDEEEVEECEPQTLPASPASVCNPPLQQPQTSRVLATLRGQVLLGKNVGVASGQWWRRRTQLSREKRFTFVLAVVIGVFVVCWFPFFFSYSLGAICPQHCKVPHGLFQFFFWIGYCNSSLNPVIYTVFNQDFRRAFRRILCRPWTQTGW
T2 sequence (P22909 whole entry): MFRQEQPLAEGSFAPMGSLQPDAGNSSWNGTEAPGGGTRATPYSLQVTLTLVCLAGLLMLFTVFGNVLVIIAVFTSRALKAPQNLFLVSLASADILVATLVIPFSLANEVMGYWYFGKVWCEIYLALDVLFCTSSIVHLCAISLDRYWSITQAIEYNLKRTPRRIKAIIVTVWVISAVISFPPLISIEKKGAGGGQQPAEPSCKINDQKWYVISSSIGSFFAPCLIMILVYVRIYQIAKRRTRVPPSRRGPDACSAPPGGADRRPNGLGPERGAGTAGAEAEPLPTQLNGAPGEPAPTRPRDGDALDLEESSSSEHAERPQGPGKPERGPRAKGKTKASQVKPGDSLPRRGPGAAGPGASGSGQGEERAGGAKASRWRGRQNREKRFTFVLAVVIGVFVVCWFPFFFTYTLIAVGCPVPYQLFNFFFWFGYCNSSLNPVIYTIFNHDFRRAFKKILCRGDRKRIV
Procedure, shortened: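 Prostatic vas deferens segments (1.5–2 cm) in Krebs at 37 °C, field-stimulated at 0.1 Hz with 3 ms square pulses, 20–40 V. Equilibrated 1 h at 0.35 g resting tension.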

[3] = biological target: T3, Alpha-1B adrenergic receptor (Rattus norvegicus, UniProt P15823); test: Antagonist activity at alpha1B adrenoceptor in Sprague-Dawley rat spleen assessed as inhibition of phenylephrine-induced contractions after 30 mins; conditions: read-out: pA2 (converted)
T3 sequence (P15823 whole entry): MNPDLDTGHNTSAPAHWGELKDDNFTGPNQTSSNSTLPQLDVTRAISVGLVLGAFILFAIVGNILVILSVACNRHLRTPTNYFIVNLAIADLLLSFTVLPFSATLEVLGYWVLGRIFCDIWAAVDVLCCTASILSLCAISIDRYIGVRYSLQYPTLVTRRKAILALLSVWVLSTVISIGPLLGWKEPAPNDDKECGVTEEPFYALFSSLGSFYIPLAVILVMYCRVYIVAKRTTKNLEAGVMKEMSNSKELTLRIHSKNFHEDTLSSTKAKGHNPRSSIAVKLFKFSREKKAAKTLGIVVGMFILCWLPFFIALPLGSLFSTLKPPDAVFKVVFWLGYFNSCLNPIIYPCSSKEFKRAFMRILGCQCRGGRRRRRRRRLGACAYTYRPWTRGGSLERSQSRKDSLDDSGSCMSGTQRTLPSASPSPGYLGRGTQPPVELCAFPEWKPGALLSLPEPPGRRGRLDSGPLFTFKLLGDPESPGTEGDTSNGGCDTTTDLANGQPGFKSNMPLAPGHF

Kb [1] | pA2 [2] | Kb [3] | Compound
3.02 nM | 6.02 | 8.91 nM | COc1cccc(OC)c1OCCNC[C@H]1COc2cccc(Cl)c2O1.Cl
11.7 nM | 6.23 | 0.263 nM | COc1cccc(OC)c1OCCNC[C@H]1COc2cccc(OC)c2O1.Cl
9.33 nM | 6.26 | 2.75 nM | COc1cccc(OC)c1OCCNC[C@H]1COc2cccc(F)c2O1.Cl
51.3 nM | < 5 | 15.8 nM | COc1cccc(OC)c1OCCNC[C@H]1COc2cccc(O)c2O1.Cl
5.75 nM | 5.67 | 16.6 nM | COc1cccc(OC)c1OCCNC[C@H]1COc2c(OC)cccc2O1.Cl
